Screening results as filed in PubChem.
CYP2C9 activ = CYP2C9 (human) activation; activation factor at 5 µM; 96,000 compounds, 1.4% hits; recombinant CYP2C9, luciferin-H conversion, luminescence; hits give high values; factor 1 = untreated enzyme, 0 = blocked; AID 1024;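 active means activation factor of 2 or more for CYP2C9 at a 5 µM dose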
tolC growth inh = growth inhibitors of E. coli BW25113 tolC mutant; OD615; growth inhibition, % at 10 µM (by protocol); 65,000 compounds, 2.2% hits; AID 573;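 active means growth inhibition at or above a cutoff equal to the mean over every tested compound plus 3 SD, cut at about 60% in these data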;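 further: growth measured after 20 h incubation at 37 °C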
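Test system: tolC-deleted E. coli BW25113; medium: LB with kanamycin 50 µg/mL; compound: single-point testing at 10 µM; incubation: 20 h compound exposure of bacteria at 37 °C; signal: OD at 615 nm; evaluation: growth inhibition in percent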
CYP2C9 inh = inhibitors of human CYP2C9. inhibition, % at 5 µM. AID 777. CYP2C9 Supersomes, luciferin-H conversion, luminescence. 96,000 compounds, 20% hits;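 active means blocking of liver enzyme CYP2C9 beyond about 50% at 5 µM, limit read from the data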
Ecoli WT expand = E. coli BW25113 growth inhibition, expanded screen. OD600 absorbance. growth inhibition, % at 100 µM. 98,000 compounds, 0.15% hits;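 active means growth inhibition above about 50% at one test dose, limit read from the data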;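 further: growth measured after 20 h incubation at 37 °C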
CYP2C19 inhib = human CYP2C19 inhibition; P33261; CYP2C19 Supersomes, luciferin-H EGE luminescence, 30 min; inhibition, % at 5 µM; 96,000 compounds, 21% hits;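 active means CYP2C19 inhibition above a set limit at 5 µM in the primary screen, cut at about 50% in these data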
Target sequence (P33261 whole entry, looked up): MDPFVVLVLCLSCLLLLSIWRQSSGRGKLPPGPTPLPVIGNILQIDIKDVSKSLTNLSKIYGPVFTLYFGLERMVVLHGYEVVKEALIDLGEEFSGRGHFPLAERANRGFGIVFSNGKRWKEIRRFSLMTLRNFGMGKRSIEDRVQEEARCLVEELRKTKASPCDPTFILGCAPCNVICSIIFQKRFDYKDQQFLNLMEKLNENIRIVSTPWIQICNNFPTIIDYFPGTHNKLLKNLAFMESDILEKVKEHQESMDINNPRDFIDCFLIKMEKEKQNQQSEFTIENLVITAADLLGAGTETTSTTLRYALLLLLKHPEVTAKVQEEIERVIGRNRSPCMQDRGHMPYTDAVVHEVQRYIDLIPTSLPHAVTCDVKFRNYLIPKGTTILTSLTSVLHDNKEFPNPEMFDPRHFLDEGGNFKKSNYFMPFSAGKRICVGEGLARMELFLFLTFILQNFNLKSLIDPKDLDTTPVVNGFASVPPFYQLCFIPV
CYP2C19 activ = activators of human cytochrome P450 2C19 | P33261 | recombinant CYP2C19, luciferin-H EGE luminescence; hits give high values; 0 = fully inhibited enzyme, 1 = untreated enzyme | activation factor at 5 µM | 96,000 tested, under 10 active | AID 1025;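 active means activation factor of at least 2 at 5 µM in the primary screen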
Numbers stand for hits; i = inactive; nt = no result given. Shown are actives, neighbours in structure and some others; about 29% of the full set was active somewhere.

SMILES	CYP2C9 activ	tolC growth inh	CYP2C9 inh	Ecoli WT expand	CYP2C19 inhib	CYP2C19 activ
CCOC(=O)c1sc(NC(=O)c2cc(-c3ccccc3)nc3ccccc23)c(C#N)c1C	i	nt	i	i	i	i
CCOC(=O)CSc1cc(=O)n(CC)c2ccccc12	i	nt	i	i	i	i
CCn1c(COc2ccccc2C)nnc1SCC(=O)OC	i	i	i	i	i	i
CCc1c(O)nc(SC2CC(=O)N(c3ccccc3)C2=O)[nH]c1=O (stereo unspecified)	i	nt	67	i	i	i
CCN(CC)c1ccc(/C=N/n2c(C)cc(C)cc2=O)cc1	i	i	i	i	i	i
Cc1nn(-c2ccccc2)c(N)c1C(O)(CSc1nccn1C)C(F)(F)F (stereo unspecified)	i	nt	86.8	i	92.7	i
CC1CN(c2nc3c(c(=O)[nH]c(=O)n3C)n2Cc2ccccc2F)CC(C)O1 (stereo unspecified)	i	i	i	i	i	i
COc1ccccc1CNC(=O)C1CC(c2ccc([N+](=O)[O-])cc2)=NO1 (stereo unspecified)	i	nt	i	i	i	i
O=C(NC1CS(=O)(=O)CC1NCc1ccccc1)c1ccccc1 (stereo unspecified)	i	i	i	i	i	i
c1ccc(-c2nc3c4ccccc4nc(N4CCN(c5ccccn5)CC4)n3n2)cc1	nt	i	nt	nt	nt	nt
Cc1cc(NC(=O)CSc2cn(CCNC(=O)c3ccccc3)c3ccccc23)no1	i	i	94	i	90	i
CCc1ccc(N(CC(=O)Nc2nc3ccc(C)cc3s2)S(=O)(=O)c2c(C)noc2C)cc1	i	nt	93.0	i	58.1	i
COc1cc2c(cc1OC)C(c1ccccc1)N(C(=O)c1ccco1)CC2 (stereo unspecified)	i	i	82	i	94	i
O=C(c1cc(C2CC2)on1)N1CCN(c2ccccc2)CC1	i	nt	52.3	i	90.6	i
Cc1ccc(N=N/C(=C\O)C(=O)c2ccncc2)cc1	i	nt	87.9	i	95.2	i
COc1cc(O)c2c(c1)OC(C)(C)CC2=O	i	i	i	i	i	i
CN(C)c1nc(SCCOC(=O)Nc2ccccc2)nc(N(C)C)n1	i	86	68	i	99	i
CCOCCn1c(SC)nc2c1c(=O)[nH]c(=O)n2C	i	i	i	i	i	i
CCc1ccc2[nH]c(=O)c(C(c3nnnn3CC3CCCO3)N3CCN4CCCC4C3)cc2c1 (stereo unspecified)	i	i	i	i	i	i
CN(C)c1nc(OCC(=O)NC(C)(C)C)nc(N(C)C)n1	i	i	i	i	i	i
Cn1c(C2CC(=O)N(Cc3ccccc3)C2)nc2ccccc21 (stereo unspecified)	i	nt	i	i	76	i
CC(C)Cc1cc(C(=O)Nc2c(F)cc(F)cc2Br)no1	i	i	i	i	68	i
O=C1NC(c2cccs2)Nc2sc3c(c21)CCCC3 (stereo unspecified)	i	i	60.2	i	i	i
Cc1noc(C)c1CSCC(=O)OCC(=O)Nc1sccc1C#N	i	i	67	i	i	i
CC1CCC2(CC1)Nc1ccccc1C(=O)N2c1ccccc1 (stereo unspecified)	i	nt	i	i	i	i
SMILES	CYP2C9 activ	tolC growth inh	CYP2C9 inh	Ecoli WT expand	CYP2C19 inhib	CYP2C19 activ
CN(c1ccccc1)C(c1ccc(F)cc1)c1nnnn1C1CCCC1 (stereo unspecified)	i	73	82	i	90	i
O=C(NCc1cccnc1)c1cccn2c(=O)c3sccc3nc12	i	nt	i	i	76	i
COc1ccc(CN2CCN(S(=O)(=O)c3ccccc3)CC2)c(OC)c1	i	i	60	i	52	i
CCCNc1nc2c(c(=O)n(C)c(=O)n2C)n1CCC(C)C	i	i	i	i	i	i
CCOC(=O)c1c(NC(=O)CSc2nnc(Cc3ccccc3)o2)sc(C(C)=O)c1C	i	nt	52	i	i	i
COc1ccc(-c2csc(N(CC3CCCO3)C(=O)c3cccs3)n2)cc1 (stereo unspecified)	i	i	92	i	88	i
Cc1cc(Cl)c(S(=O)(=O)NC(C(=O)O)c2ccccc2)cc1OCC(N)=O (stereo unspecified)	i	i	i	i	i	i
Cc1ccc2nc(-c3ccc(NS(C)(=O)=O)cc3)cc(-c3ccccc3)c2c1	i	nt	53	i	i	i
CCc1cc(OCCCSc2nc(C)cc(=O)[nH]2)ccc1Cl	i	nt	i	i	70	i
CCC(C)c1ccccc1NC(=O)COC(=O)c1ccc(C)c(NC(=O)c2ccco2)c1 (stereo unspecified)	i	nt	i	i	74.8	i
COc1cc(/C=N/NC(=O)C(=O)N2CCCC2)ccc1O	i	nt	i	i	i	i
CCOC(=O)C1=C(C)N(C)C(=O)NC1c1cccc(O)c1 (stereo unspecified)	i	i	i	i	i	i
O=C(c1cnccn1)N1CCN(c2ccccc2)CC1	i	nt	i	i	52.9	i
Cc1ccc(CSc2nc3ccccc3c(=O)n2CCCC(=O)NCc2ccco2)cc1	i	nt	98	i	74	i
Fc1ccc(Oc2cc(N3CCOCC3)nc(-c3ccccc3)n2)c(F)c1	i	nt	i	i	i	i
C/C(=C\c1ccccc1)C(=O)NC1CCSC1=O (stereo unspecified)	i	nt	i	i	i	i
CN1/C(=C/C(=O)c2nc(S(C)(=O)=O)ncc2Cl)C(C)(C)c2ccccc21	i	i	i	i	i	i
O=C(N/C(=N\O)c1ccccc1)Nc1ccc(Cl)cc1	i	i	56.4	i	64.0	i
Cc1nn(-c2cccc(Cl)c2)c2nc(-c3ccco3)cc(C(=O)O)c12	i	nt	90	i	i	i
COCCn1nnnc1C(c1ccc(Cl)cc1)N1CCSCC1 (stereo unspecified)	i	i	i	i	79	i
CC(C)(C)C(=O)COC(=O)CNC(=O)c1ccc(Oc2ccccc2)cc1	i	nt	53	i	i	i
Cc1ccc(OCC(O)Cn2c(NCCc3ccccc3)nc3c2c(=O)[nH]c(=O)n3C)cc1 (stereo unspecified)	i	i	i	i	51	i
Cc1ccc(C2CC(c3cccc(C)c3)n3ncnc3N2)cc1 (stereo unspecified)	i	i	57.3	i	95.5	i
CCCc1nc2ccccc2c(=O)n1/N=C/c1ccccc1O	i	i	86	i	62	i
Cc1ncc([N+](=O)[O-])n1CC(C)O (stereo unspecified)	i	nt	i	i	i	i
SMILES	CYP2C9 activ	tolC growth inh	CYP2C9 inh	Ecoli WT expand	CYP2C19 inhib	CYP2C19 activ
O=C(NCc1ccc2c(c1)OCO2)C1CC(c2ccc(Cl)c(Cl)c2)=NO1 (stereo unspecified)	i	nt	i	i	i	i
CCC(C)NC(=O)CSc1nnc(-c2cc(-c3ccc(C)cc3)nc3ccccc23)n1N (stereo unspecified)	i	nt	i	i	i	i
COc1ccccc1CN1CCN(S(=O)(=O)c2ccccc2)CC1	i	nt	63	i	62	i
CCOc1ccc(Oc2nc(Nc3ccc(C)cc3)nc(N(C)C)n2)nn1	i	i	i	i	i	i
COc1ccc(NC(=O)C2C3C=CC(C3)C2C(=O)NCc2ccco2)cc1 (stereo unspecified)	i	i	i	i	67	i
C=C(Br)Cn1c(CC)nc2ccccc21	i	nt	i	i	i	i
